Sampled rows, rich in hits. Any-hit rate of the full collection: about 1.9%.
FAS TE block: blocks the thioesterase domain of human fatty acid synthase; inhibition, % at 15 µM; 360,000 compounds, 0.67% hits; recombinant FAS-TE, OMFH fluorogenic substrate, fluorescence endpoint;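 active = compounds whose normalised, plate-corrected inhibition of enzyme fluorescence in the single-dose primary screen is 50% or more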;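 note: 0% = DMSO with enzyme and 100% = substrate without enzyme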
SENP1 inh: inhibitors of human SENP1 SUMO protease catalytic domain; Q9P0U3; recombinant SENP1 catalytic domain, CyPet-SUMO1-YPet FRET cleavage; inhibition, % at 10 µM; 360,000 compounds, 0.21% hits; AID 624204;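 active = inhibition at least 30% at 10 µM, raw YFP signal under a set limit, fluorescence ratio 0.5 to 1.5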;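 note: 0% = enzyme with DMSO and 100% = no enzyme wells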
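Test system: hSENP1 catalytic domain, recombinant; Amount: 20 pM final SENP1 enzyme; Medium: Tris pH 8 buffer plus EDTA, NaCl, BME, BSA, NP40, catalase; Schedule: 50 min enzyme reaction, room temperature, light-protected; Technique: FRET fluorescence in CFP and YFP emission channels; Controls: no-enzyme wells low, DMSO-plus-enzyme wells high control.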
ADAM10 inh: ADAM10 inhibition, QFRET primary screen. O14672. recombinant ADAM10, EDANS/DABCYL FRET peptide cleavage, 3 h. inhibition, % at 7 µM. 370,000 compounds, 0.62% hits. AID 720582;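 active = inhibition above a per-campaign cutoff equal to the mean of compounds falling between control-based bounds plus 3 SD, cut at about 20% in these data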;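 note: 0% = DMSO wells while the 100% control is not disclosed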
ADAM17 inh: inhibits human ADAM17 | recombinant ADAM17, EDANS/DABCYL FRET peptide cleavage | inhibition, % at 6.95 µM | 370,000 compounds, 0.83% hits;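 active = inhibition above the mean of compounds lying between control limits plus 3 SD, set per campaign, cut at about 8.5% in these data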;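 note: 0% = DMSO-only wells as the low control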
ADAM10 counter: ADAM10 inhibition, counter-screen for ADAM17 exosite hits. shares compounds with ADAM17 inh. recombinant ADAM10, EDANS/DABCYL FRET peptide cleavage, 3 h. inhibition, % at 6.95 µM. 2,900 compounds, 47% hits;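 active = mean inhibition over the triplicate runs exceeds the activity threshold set in the earlier primary screen, cut at about 20% in these data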;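 note: 0% = DMSO wells and 100% = marimastat wells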
ADAM17 confirm: confirmation of inhibitors of human ADAM17; shares compounds with ADAM17 inh; recombinant ADAM17, EDANS/DABCYL QFRET peptide cleavage; inhibition, % at 6.95 µM; 2,900 compounds, 65% hits;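 active = mean inhibition across replicates above the hit cutoff set in the primary screen, cut at about 8.5% in these data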;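 note: 0% = DMSO wells and 100% = marimastat wells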
* hit, by the source's call; · = not tested or not shown.

SMILES	FAS TE block	SENP1 inh	ADAM10 inh	ADAM17 inh	ADAM10 counter	ADAM17 confirm
CCC(=O)N(CCC(c1ccccc1)c1ccco1)Cc1cccs1 (configuration not stated)	13.6	-2.6	2.7	9.8*	-1.8	1.2
O=C(O)Cc1csc2ccccc12	-2.8	-1.3	8.8	10.0*	-9.5	-4.2
O=C(Nc1nc(-c2ccccc2)cs1)c1ccc(N2CCOCC2)c([N+](=O)[O-])c1	36.3	1.1	·	·	·	·
Nc1[nH]c(C(=O)c2ccccc2)c(-c2ccccn2)c1C(=O)c1c[nH]c2ccc(Br)cc12	·	·	-10.4	-4.1	·	·
O=C(N=C1N(Cc2ccccc2)C[C@]2(C=C3CCCCC3n3c(=O)n(-c4ccccc4)c(=O)n32)N1C(=O)OCc1ccccc1)c1ccccc1 (some centres not stated)	·	·	-7.7	-4.7	·	·
CCN(CC)C(=O)C1=C(C)N(Cc2ccc(C(C)(C)C)cc2)C(=O)C(CC(=O)NCCCCc2ccccc2)C1 (configuration not stated)	24.9	-0.8	16.3	9.8*	19.6	7.8
O=S(=O)(Nc1ccc(O)c(Sc2nc3ccccc3s2)c1)c1cccc2ccccc12	16.7	-0.1	17.7	9.0*	42.0*	22.3*
C[C@H]1[C@@H](OC(=O)NCc2ccc(Cl)c(Cl)c2)CC[C@@]23CCCN2C(=O)CCC[C@@H]13	·	·	2.3	-0.6	·	·
COC(=O)[C@]12C[C@H](CC(=O)NCc3ccc(C)o3)C(=O)N(Cc3ccccc3)C1=C[C@H](C(C)(C)C)O[C@@H]2C	·	·	9.0	10.2*	10.9	5.7
O=C(CSc1nnc(-c2cccnc2)n1-c1ccc(Cl)cc1)c1ccc2ccccc2c1	·	·	-1.4	-0.1	·	·
O=C(NCc1ccccc1Cl)c1nnc(CS(=O)(=O)c2ccccc2)o1	-3.8	2.4	17.2	10.9*	-1.5	-0.6
CN(CC(=O)Nc1cccc(S(=O)(=O)N(C)C)c1)Cc1ccccc1	0.7	-1.3	2.8	-1.0	·	·
COc1ccc(/C=N\NC(=O)CN2CCN(Cc3ccccc3)CC2)cc1OCc1ccccc1	·	·	3.9	2.5	·	·
Cc1ccc(CNC(=O)c2nnc(CS(=O)(=O)c3ccccc3)o2)cc1	-4.0	-0.7	6.0	1.1	·	·
CCn1cc(C(=O)NCc2ccc(Cl)cc2)c(=O)c2cc(S(=O)(=O)N3CCOCC3)ccc21	11.8	1.4	0.8	-3.2	·	·
O=C(NCc1ccc2c(c1)OCO2)c1ccc(Cl)c(S(=O)(=O)NCc2ccccc2)c1	11.6	-1.2	1.1	0.2	·	·
CC(NC(=O)c1ccco1)C(=O)N1CCN(c2ccccc2)CC1 (configuration not stated)	-5.8	1.1	-5.0	9.2*	-8.1	-0.2
COc1ccccc1CNC(=O)NNC(=O)CCn1nc(C)c([N+](=O)[O-])c1C	·	·	0.7	-1.1	·	·
Cc1ccc([C@H](C)NC(=O)C2=C(N)N(S(=O)(=O)c3ccc(C)cc3)C(C(=O)c3ccccc3)C2c2ccccc2Cl)cc1 (some centres not stated)	·	·	9.2	-2.2	·	·
CC(C)Oc1cc(NC(=O)CS(=O)CC(=O)Nc2cccc(C(F)(F)F)c2)c(Cl)cc1Cl (configuration not stated)	28.8	-0.1	17.9	9.2*	31.0*	15.8*
Cc1ccc(Nc2nc(Cl)nc(NC(C)(C)C)n2)cc1	16.2	0.7	10.5	4.8	·	·
Cc1c(Cl)cccc1NC(=S)NCCC(C)C	0.7	-3.8	-0.8	-3.9	·	·
COc1cc(-c2nc(-c3ccc4c(c3)-c3ccccc3S4(=O)=O)c(-c3ccccc3)[nH]2)cc(OC)c1O	18.4	-2.3	-10.4	8.8*	16.2	14.1*
NS(=O)(=O)c1cccc(NC(=O)COC(=O)/C(=C/c2cccs2)c2cccs2)c1	19.8	-3.9	3.9	6.2	·	·
COc1ccc(CN(C)C(C#Cc2ccccc2)Cc2ccccc2)c(OC)c1 (configuration not stated)	·	·	-4.1	0.0	·	·
SMILES	FAS TE block	SENP1 inh	ADAM10 inh	ADAM17 inh	ADAM10 counter	ADAM17 confirm
Cc1cc(C)cc(NS(=O)(=O)c2ccc3[nH]cc(C(=O)N4CCc5ccccc54)c(=O)c3c2)c1	6.4	-0.2	12.3	5.6	·	·
O=C(Nc1cccc(OC(F)(F)F)c1)C1Cc2c(-c3cccc(F)c3)ccnc2O1 (configuration not stated)	42.6	4.0	12.8	11.7*	35.3*	19.2*
COc1ccc([C@H]2CC(=O)C=C(/C=C/c3ccccc3)C2)cc1OC	26.5	3.5	12.7	13.4*	-1.7	5.9
CC(=O)c1ccc(NC(=O)C(C)OC(=O)C2CCN(c3ccc(C(F)(F)F)cn3)CC2)cc1 (configuration not stated)	23.2	0.5	12.2	9.0*	14.2	9.1*
O=C(NC(NC(=S)Nc1c(Cl)cccc1Cl)C(Cl)(Cl)Cl)OCc1ccccc1 (configuration not stated)	28.5	1.5	14.5	12.4*	32.5*	16.4*
Cc1ccc(OCCNC(=O)[C@@H](Cc2ccccc2)NC(=O)[C@H]2O[C@@H](n3ccc(=O)[nH]c3=O)[C@H](O)[C@@H]2O)cc1C	·	·	-3.3	-2.8	·	·
CCC(C)[C@H]1CNC(=S)N1CCc1cccc2ccccc12 (some centres not stated)	6.8	1.2	5.7	12.7*	5.4	2.8
COC(=O)[C@]12CCCCC=C1N(Cc1ccc(OC)cc1)C(=O)[C@@H]2CC(=O)N1CCCC1	·	·	-5.0	-4.8	·	·
Nc1nc(N)c(Br)c(Nc2ccc(Cl)c(Cl)c2)n1	15.0	-8.0	9.7	10.0*	7.3	5.5
O=c1cc(COn2nnc3ccc(C(F)(F)F)cc32)nc2sccn12	12.9	1.8	16.3	11.3*	7.0	8.9*
COc1ccc([C@@H]2[C@@H]3C(=O)N(C(C)(C)C)C(=O)[C@@H]3[C@]3(Cc4ccccc4)C(=O)N(c4ccccc4)C(=O)N23)cc1	3.7	1.5	5.1	-1.6	·	·
O=C(O)c1nn(CCOc2cccc(Cl)c2)c(=O)c2ccccc12	14.2	1.7	7.5	2.3	·	·
COc1ccc(C2=NN(C(=O)CSc3nnc(-c4ccccc4F)o3)C(c3ccco3)C2)cc1 (configuration not stated)	23.0	-1.7	5.2	10.8*	8.8	6.0
CCOC(=O)c1cccc(NC(=O)CN(C)S(=O)(=O)c2cc(OC)ccc2OC)c1	·	·	-3.1	-1.1	·	·
COC(=O)CN1C(=O)C2(C(C#N)=C(N)Oc3c2c(C)nn3-c2ccccc2)c2ccccc21 (configuration not stated)	-2.3	-0.1	3.7	13.1*	-2.2	1.6
FC(F)Oc1ccc(NC(=S)NCc2ccccc2)cc1Cl	34.7	0.9	10.4	5.7	·	·
CCCCNC(=O)C[C@H]1C[C@@]2(C(=O)OC)C(=C[C@H](C(C)C)O[C@@H]2C2CC2)N(Cc2cccc3ccccc23)C1=O	·	·	11.2	7.5	·	·

Compound activity (PubChem BioAssay)
